Each block holds one compound with its values, some of them ahead of it. Calls of active or inactive are those of the source. The rule behind the calls is not given here.
Legend:
[1] = target: Glycogen synthase kinase-3 (Homo sapiens) (UniProt P49840+P49841); assay: Inhibition of GSK3 in human A-375 cells harbouring TCF/LEF luciferase reporter gene assessed as increase in wnt signaling incubated for 5 hrs by Bright-Glo luciferase assay; type: cell-based
Method in brief: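 A375 cells carried a lentiviral TCF/LEF-responsive luciferase reporter, selected with puromycin 1 μg/ml for 3 days. Cells were seeded at 10,000 per well and moved to 2% FBS medium. Agents were given at 0.5 nmol/L–1 μmol/L for 5 h, and luciferase was read with Bright-Glo substrate.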

A2058 = assay: Antiproliferative activity against human A2058 cells harboring BRAF V600E/PTEN null mutation assessed as reduction in cell viability incubated for 72 hrs by CellTitre-Glo assay; type: functional, cell-based; conditions: A2058, 72 h
Method in brief: (§1)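 Cells seeded at 2,000 per well and left to adhere overnight. After 24 h, medium was switched to growth medium with 2% FBS. Test agent was added at 0.5 nmol/L to 10 μmol/L for 72 h. Viability was read by CellTiter-Glo luminescence. IC50 came from nonlinear regression sigmoidal dose-response fits.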

SK-MEL-2 = assay: Antiproliferative activity against human SK-MEL-2 cells harboring NRAS Q61R mutation assessed as reduction in cell viability incubated for 72 hrs by CellTitre-Glo assay; type: functional, cell-based; conditions: SK-MEL-2, 72 h; method in brief: as §1
[2] = Antiproliferative activity against human MEXF1792 cells harboring NRAS G13D mutation assessed as reduction in cell viability incubated for 72 hrs by CellTitre-Glo assay; type: functional, cell-based; conditions: MEXF1792, 72 h; method in brief: as §1
[3] = Antiproliferative activity against human MEXF1341 cells harboring NRAS Q61 mutation assessed as reduction in cell viability incubated for 72 hrs by CellTitre-Glo assay; type: functional, cell-based; conditions: MEXF1341, 72 h; method in brief: as §1
[4] = Antiproliferative activity against human MEL1102 cells harboring NRAS Q61K mutation assessed as reduction in cell viability incubated for 72 hrs by CellTitre-Glo assay; type: functional, cell-based; conditions: MEL1102, 72 h; method in brief: as §1
SK-MEL-28 = assay: Antiproliferative activity against human SK-MEL-28 cells harboring BRAF V600E mutation assessed as reduction in cell viability incubated for 72 hrs by CellTitre-Glo assay; type: functional, cell-based; conditions: SK-MEL-28, 72 h; method in brief: as §1
A-375 [5] = assay: Antiproliferative activity against human A-375 cells harboring BRAF V600E mutation assessed as reduction in cell viability incubated for 72 hrs by CellTitre-Glo assay; type: functional, cell-based; conditions: A-375, 72 h; method in brief: as §1
M14 [6] = assay: Antiproliferative activity against human M14 cells harboring BRAF V600E mutation assessed as reduction in cell viability incubated for 72 hrs by CellTitre-Glo assay; type: functional, cell-based; conditions: M14, 72 h; method in brief: as §1
CHL-1 = assay: Antiproliferative activity against human CHL-1 cells assessed as reduction in cell viability incubated for 72 hrs by CellTitre-Glo assay; type: functional, cell-based; conditions: CHL-1, 72 h; method in brief: as §1
[7] = Antiproliferative activity against human MEXF276 cells harboring BRAF V600E mutation assessed as reduction in cell viability incubated for 72 hrs by CellTitre-Glo assay; type: functional, cell-based; conditions: MEXF276, 72 h; method in brief: as §1
[8] = Antiproliferative activity against human MEXF462 cells harboring BRAF V600E mutation assessed as reduction in cell viability incubated for 72 hrs by CellTitre-Glo assay; type: functional, cell-based; conditions: MEXF462, 72 h; method in brief: as §1
M14 [9] = assay: Antiproliferative activity against human M14 cells transfected with beta-catenin shRNA assessed as reduction in cell viability incubated for 72 hrs by CellTitre-Glo assay; type: functional, cell-based
Method in brief: (§2)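 A375 or M14 cells were transduced with lentiviral shRNA particles (target or control) at MOI 2 with polybrene 8 μg/ml. Puromycin selection at 2 μg/ml began 48 h later, and knockdown was checked by immunoblot. Cells were seeded at 2,000 per well in 2% FBS medium, exposed to agents for 72 h, and read by CellTiter-Glo.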

A-375 [10] = assay: Antiproliferative activity against human A-375 cells transfected with beta-catenin shRNA assessed as reduction in cell viability incubated for 72 hrs by CellTitre-Glo assay; type: functional, cell-based; method in brief: as §2
M14 [11] = assay: Antiproliferative activity against human vemurafenib-resistant M14 cells harboring BRAF V600E mutation assessed as reduction in cell viability incubated for 72 hrs by CellTitre-Glo assay; type: functional, cell-based; conditions: M14, 72 h
Method in brief: (§3)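 Resistant A375 or M14 lines were derived by growth in vemurafenib over 3 months. Cells were seeded at 2,000 per well and allowed to adhere overnight, then moved to 2% FBS growth medium. Agents were added at 0.5 nmol/L–10 μmol/L for 72 h. Viability was read by CellTiter-Glo, and IC50 was taken from sigmoidal nonlinear regression.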

A-375 [12] = assay: Antiproliferative activity against human vemurafenib-resistant A-375 cells harboring BRAF V600E mutation assessed as reduction in cell viability incubated for 72 hrs by CellTitre-Glo assay; type: functional, cell-based; conditions: A-375, 72 h; method in brief: as §3
A-375 [13] = assay: Antiproliferative activity against human A-375 cells transfected with Axin1 shRNA assessed as reduction in cell viability incubated for 72 hrs by CellTitre-Glo assay; type: functional, cell-based; method in brief: as §2
M14 [14] = assay: Antiproliferative activity against human M14 cells transfected with Axin1 shRNA assessed as reduction in cell viability incubated for 72 hrs by CellTitre-Glo assay; type: functional, cell-based; method in brief: as §2

Sequence of Glycogen synthase kinase-3 (Homo sapiens) (P49840 whole entry, looked up): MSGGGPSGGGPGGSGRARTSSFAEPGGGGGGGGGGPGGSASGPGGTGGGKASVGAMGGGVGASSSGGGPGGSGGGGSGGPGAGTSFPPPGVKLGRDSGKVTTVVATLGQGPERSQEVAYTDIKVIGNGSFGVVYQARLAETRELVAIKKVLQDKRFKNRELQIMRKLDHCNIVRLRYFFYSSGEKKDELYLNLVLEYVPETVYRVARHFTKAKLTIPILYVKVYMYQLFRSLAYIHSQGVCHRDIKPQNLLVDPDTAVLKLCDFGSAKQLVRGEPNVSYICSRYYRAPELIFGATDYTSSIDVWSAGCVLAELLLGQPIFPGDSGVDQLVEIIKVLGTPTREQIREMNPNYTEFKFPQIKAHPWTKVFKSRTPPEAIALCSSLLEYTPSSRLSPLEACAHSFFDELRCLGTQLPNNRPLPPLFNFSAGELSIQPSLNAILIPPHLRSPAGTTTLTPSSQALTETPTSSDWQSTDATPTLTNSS
Sequence of Glycogen synthase kinase-3 (Homo sapiens) (P49841 whole entry, looked up): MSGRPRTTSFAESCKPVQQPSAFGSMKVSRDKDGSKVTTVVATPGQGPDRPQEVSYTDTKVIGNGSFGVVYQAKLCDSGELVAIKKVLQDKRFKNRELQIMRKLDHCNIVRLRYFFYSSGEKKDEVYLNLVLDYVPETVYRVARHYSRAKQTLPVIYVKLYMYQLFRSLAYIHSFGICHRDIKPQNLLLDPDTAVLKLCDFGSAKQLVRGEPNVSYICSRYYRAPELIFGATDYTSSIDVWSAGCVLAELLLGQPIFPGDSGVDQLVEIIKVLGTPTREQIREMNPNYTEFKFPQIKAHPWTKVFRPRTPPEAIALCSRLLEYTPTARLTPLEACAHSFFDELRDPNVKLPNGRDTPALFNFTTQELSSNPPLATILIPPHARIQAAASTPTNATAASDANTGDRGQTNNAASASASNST

inhibition [1]: Active
SMILES: Nc1nc2ccc(OC(F)(F)F)cc2s1

SMILES: CC(=O)O/N=C1/C(=C2/C(=O)Nc3cc(Br)ccc32)Nc2ccccc21 [6-BROMOINDIRUBIN-3'-ACETOXIME]
IC50 (A2058): 361 nM
IC50 (SK-MEL-2): 942 nM
IC50 [2]: 4940 nM
IC50 [3]: 1150 nM
inhibition [1]: Active
IC50 [4]: 750 nM
IC50 (SK-MEL-28): > 5000 nM
IC50 (A-375 [5]): 914 nM
IC50 (M14 [6]): 646 nM
IC50 (CHL-1): 1460 nM
IC50 [7]: 954 nM
IC50 [8]: 605 nM

IC50 (SK-MEL-2): > 10000 nM
IC50 (A-375 [12]): 5480 nM
IC50 (A-375 [5]): 102 nM
SMILES: CCCS(=O)(=O)Nc1ccc(F)c(C(=O)c2c[nH]c3ncc(-c4ccc(Cl)cc4)cc23)c1F [VEMURAFENIB]
Activity (M14 [9]): Active
Activity (A-375 [10]): Active
IC50 (M14 [11]): 3860 nM
Activity (A-375 [13]): Active
Activity (M14 [14]): Active
IC50 [4]: 1260 nM
IC50 (M14 [6]): 88 nM
IC50 (CHL-1): > 10000 nM

— ChEMBL document CHEMBL5653620, “Activating the Wnt/β-Catenin Pathway for the Treatment of Melanoma--Application of LY2090314, a Novel Selective Inhibitor of Glycogen Synthase Kinase-3” (PLoS One, 2015)
